Screens as filed in PubChem BioAssay.
RAM network inh: inhibitors of the yeast RAM network, primary screen, dse1pr::URA3 reporter, 5-FOA selection | S. cerevisiae dse1pr::URA3 reporter, 5-FOA growth OD615, 2 d; analog-sensitive cbk1-as2 kinase mutant strain | inhibition, % at 50 µM | 1.8% of 190,000 active | AID 868, 2007;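 active = inhibition above a set limit, 3 SD over mean compound inhibition, cut at about 8.4% in these data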;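 note: 0% = DMSO-only wells with no growth and 100% = 10 µM 1-NA-PP1 full growth; inhibition rescues growth on 5-FOA so higher OD means more RAM inhibition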
Cl transport mod: KCC2 cotransporter modulators, thallium flux, primary screen, cell-based, HEK293 KCC2, FluoZin-2 fluorescence, MLSMR; Solute carrier family 12 member 5 (Homo sapiens), Q9H2X9; KCC2 cells, thallium flux FluoZin-2 fluorescence; B-score of Tl+ flux slope (higher = more flux/activation; lower = inhibition) at 10 µM; 2.2% of 190,000 active;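 active = thallium flux slope and its plate-corrected score both differing from the plate sample mean at a set confidence after two filtering rounds, in either direction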;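 note: slope of fluorescence scaled to starting intensity during 10 to 20 s after thallium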
WT yeast gro inh: growth inhibition of WT strain, primary screen, mitochondrial fusion inhibitor project, WT and mutant strains, chemical genetic; mitochondrial fusion phenotypic screen; inhibition, % at 10 µM; 2.1% of 190,000 active; in the data active = inhibition above about 58%; tested in S. cerevisiae
BB579 growth dn: growth inhibitors of yeast BB579 in restrictive medium, primary screen, yeast lifespan-shortening project, S. cerevisiae; OD615, 48 h; inhibition, % at 10 µM; 0.51% of 140,000 active;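 active = inhibition above a set limit, 3 SD over the mean compound inhibition, cut at about 44% in these data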
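Test system: S. cerevisiae DeaD strain BB579 yeast; Medium: restrictive CSMM-D medium; Compound: one dose, 10 µM compound with 0.25% DMSO; Incubation: 4 h cell preincubation, 48 h compound exposure, 30 °C humidified; Signal: OD at 615 nm; Benchmarks: amphotericin B at 10 µg/mL as positive control.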
Yeast life ext: compounds extending yeast replicative lifespan, primary screen, S. cerevisiae, OD615; S. cerevisiae growth with nicotinamide; deaD strain in restrictive glucose medium; inhibition of the nicotinamide effect, % at 10 µM; 0.68% of 130,000 active; AID 775, 2007;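 active = inhibition above a set limit, placed 3 SD over the median of all compounds, cut at about 26% in these data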;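 note: 0% = nicotinamide-treated wells and 100% = cells grown without nicotinamide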
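Test system – modified budding yeast, DeaD strain · Compound – single dose 10 µM compound, 0.25% DMSO · Times – culture preincubation 4 h, compound exposure 48 h, both 30 °C · Detection – optical density (absorbance) at 615 nm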
* hit, by the source's call; . = no result given. Sampled rows, rich in hits. Any-hit rate of the full collection: about 5.5%.

SMILES	RAM network inh	Cl transport mod	WT yeast gro inh	BB579 growth dn	Yeast life ext
COc1ccc(C2=NN(C(=O)CCCC(=O)O)C(c3cn(-c4ccccc4)nc3-c3ccccc3)C2)cc1 (configuration not stated)	.	-1	.	.	.
COc1ccc2nc(N=Nc3ccc(O)c4ccccc34)sc2c1	4	18*	42	-16	-1
Cc1cccc(NC(=O)c2ccccc2-c2ccccc2)c1	0	-2.1	3	.	.
Cc1cc(N2CCN(c3cccc(C)c3C)CC2)nc(-c2ccccc2)n1	-3	0.01	0	67*	.
O=C1c2cccc(OCC(=O)N3CCCc4ccccc43)c2CCN1Cc1ccc(F)cc1	7	-1.2	65*	-29	5
Fc1cccc2sc(Nc3nnc(-c4ccco4)o3)nc12	2	33*	14	-46	94*
O=C(NNc1ccccc1Br)C(=O)n1ccc2ccccc21	3	12*	39	-36	-3
N=c1sccn1CC(=O)Nc1ccc([N+](=O)[O-])cc1Cl	.	-0.42	.	.	.
CCOc1ccc(N2C(=O)CC(Sc3nc(-c4cccs4)cc(C(F)(F)F)c3C#N)C2=O)cc1 (configuration not stated)	11*	-0.32	-43	-99	7
CCOC(=O)c1[nH]c2ccccc2c1NC(=O)Nc1ccc(OC)cc1	0	.	-15	-10	-2
Nc1ccc(/C=C/C(=O)c2cccs2)cc1	-1	-7.4*	1	.	.
Cc1cc2cc(CCNC(=O)c3ccc(Br)o3)c(=O)[nH]c2cc1C	1	-0.8	96*	-24	-16
CCOC(=O)C1=C(C)NC(SCC(=O)OC)=C(C#N)C1c1ccc(C(=O)OC)cc1 (configuration not stated)	11*	.	-9	-3	5
Cc1ccc(-c2nc(Nc3cccc(C)c3)sc2CC(=O)O)cc1	7	-4.2*	23	.	.
O=C(CSc1nnc(-c2ccc(C(F)(F)F)cn2)s1)c1ccccc1	.	0.16	.	.	.
CCc1cccc(CC)c1NC(=S)NC(C)c1ccccc1 (configuration not stated)	0	-1.3	60*	11	0
CCOC(=O)c1sc(NC(=O)CSc2nnc(Cc3ccccc3)o2)c(C(=O)OCC)c1C	8.9*	-1.1	27	-4	-5
O=C(CNC(=O)C12CC3CC(CC(C3)C1)C2)N1CCN(S(=O)(=O)/C=C/c2ccccc2)CC1	2	0.51	10	-34	-2
C=CCNCCCOc1ccc(Cl)cc1C(C)(C)C	3	0.64	75*	.	.
COc1ccc(CNC(=O)c2ccc(CS(=O)(=O)Cc3ccccc3F)o2)cc1	1	0.19	-13	.	.
CN(C)c1ccc(N=Nc2ccccc2C(=O)OCC(=O)N(C)c2ccccc2)cc1	10*	-0.049	9	-12	-5
CCn1c2c(c(=N)c3ccccc31)CCC2	.	0.73	.	.	.
CCCCCCOC(=O)Sc1nc2ccccc2o1	-1	-0.19	-16	81*	-26
O=C(/C=C/c1ccc(Cl)cc1Cl)N1CCN(c2ccc([N+](=O)[O-])c(N3CCOCC3)c2)CC1	3	-1.7	10	-4	1
CN(C)S(=O)(=O)c1cccc(NC(=S)Nc2cc(Cl)cc(Cl)c2)c1	3	-1	57	-29	-6
Cc1ccc(NCc2nc3ccccc3n2CCOc2ccccc2)cc1	-1	-0.39	63*	33	21
Nc1nc(-c2ccc3c(c2)CCO3)cs1	0	0.43	1	.	.
CN(c1ccccc1)S(=O)(=O)c1ccc(NC(=S)NC(=O)C2CC2)cc1	2	-0.58	68*	-16	7
COc1ccccc1N(C)S(=O)(=O)c1ccc(C(=O)OCC(=O)N2CCCCCC2)cc1	2	-1	-4	.	.
